Most compounds without a hit are left out; they make up all but 2.5% or so of the library.
HTRA1 inh = HTRA1 (human) protease inhibition. recombinant HTRA1, FP-rhodamine activity-based probe, fluorescence polarization. 0.5% of 340,000 active. AID 504803. Q92743. inhibition, % at 5.96 µM; in the data active = inhibition above about 36%
SIAE primary = blocks human sialic acid acetylesterase | Q9HAT2 | SIAE FP-Rh probe binding, fluorescence polarization | inhibition, % at 9.66 µM | 0.69% of 370,000 active | AID 1053197;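 active = inhibition above a cutoff: mean of compounds within the control limits plus 3 SD of those, cut at about 17% in these data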
Target sequence (Q9HAT2 whole entry, looked up): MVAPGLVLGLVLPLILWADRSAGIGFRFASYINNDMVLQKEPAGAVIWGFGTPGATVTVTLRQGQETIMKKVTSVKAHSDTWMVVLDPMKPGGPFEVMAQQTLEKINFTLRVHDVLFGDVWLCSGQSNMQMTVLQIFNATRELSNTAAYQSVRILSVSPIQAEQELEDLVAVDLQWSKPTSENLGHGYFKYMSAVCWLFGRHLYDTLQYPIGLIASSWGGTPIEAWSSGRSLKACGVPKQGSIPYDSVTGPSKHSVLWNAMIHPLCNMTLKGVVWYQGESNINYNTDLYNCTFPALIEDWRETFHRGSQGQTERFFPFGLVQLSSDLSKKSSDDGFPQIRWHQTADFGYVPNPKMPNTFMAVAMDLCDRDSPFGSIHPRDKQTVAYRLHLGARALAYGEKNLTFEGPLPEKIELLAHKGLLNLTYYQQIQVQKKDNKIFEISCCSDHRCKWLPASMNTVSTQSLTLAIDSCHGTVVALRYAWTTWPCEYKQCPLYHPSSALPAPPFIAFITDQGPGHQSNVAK
mABHD4 FP = inhibits mouse alpha/beta hydrolase domain 4. Q8VD66. purified mABHD4, FP-Rh probe fluorescence polarization. inhibition, % at 8.92 µM. AID 720543. 0.54% of 370,000 active;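 active = inhibition exceeding the mean over every tested compound plus 3 SD, cut at about 30% in these data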
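Assay system: Wild-type mouse ABHD4 protein | Medium: HEPES pH 7.0 buffer, 150 mM NaCl, 0.01% Pluronic F-127 | Incubation: Enzyme–compound pre-incubation 45 min, then probe 60 min, both 25 °C | Technique: Fluorescence polarization with parallel and perpendicular emission, 525/598 nm | Evaluation: % inhibition of FP-Rh probe binding versus controls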
TCR-CD3 inh = inhibitors of human TCR-CD3 interaction. TAMRA-labeled TCR probe fluorescence, biochemical. inhibition, % at 9.4 µM. 0.37% of 360,000 active. AID 651800; in the data active = inhibition above about 19%;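 note: recombinant mutant TCR 2C K166C tagged with TAMRA read by polarization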
rCAG binder-1 = binds r(CAG) RNA repeats; r(CAG) RNA repeat, TO-PRO-1 dye displacement fluorescence; inhibition, % at 3 µM; 1.3% of 370,000 active; AID 651821;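 active = inhibition above the plate cutoff, the mean of all test compounds on that plate plus 3 SD, cut at about 35% in these data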;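 note: higher means more dye released from RNA so lower well fluorescence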
rCAG binder conf = r(CAG) RNA repeat binding, confirmation; shares compounds with rCAG binder-1; TO-PRO-1 dye displacement fluorescence; inhibition, % at 3 µM; 70% of 4,300 active; AID 652065;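 active = inhibition above a per-plate cutoff, the mean inhibition of sample wells plus 3 SD, cut at about 35% in these data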;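 note: loss of TO-PRO-1 fluorescence as compound displaces dye from 1x1 AA loop RNA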
dCAG dye counter = counter-screen for rCAG RNA binders: DNA CAG dye complex inhibitors; d(CAG) DNA oligo TO-PRO-1 dye displacement, fluorescence; shares compounds with rCAG binder-1; 94% of 4,300 active; AID 652068; inhibition, % at 3 µM;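 active = inhibition above its plate's cutoff, the mean test-well inhibition plus 3 SD, cut at about 4.8% in these data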;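 note: hits displace the dye from DNA and so lower well fluorescence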
DNA CAG DR = disrupts DNA CAG TO-PRO-1 complex in dose response | IC50, µM | DNA CAG/GTC duplex TO-PRO-1 dye displacement fluorescence | 20% of 250 active | shares compounds with rCAG binder-1 | AID 686960; in the data active = IC50 below about 10 µM
dCAG DNA bind = inhibits DNA CAG/GTC TO-PRO-1 complex, rCAG binder counter-screen; 80% of 30 active; AID 720649; shares compounds with rCAG binder-1; d(CAG) DNA duplex TO-PRO-1 dye displacement, fluorescence; IC50, µM
rCAG binder-2 = binds r(CAG) RNA repeats in late stage dose response | shares compounds with rCAG binder-1 | AID 720651 | r(CAG) RNA TO-PRO-1 dye displacement, fluorescence | IC50, µM | 100% of 30 active
Numbers stand for hits; ! = not active in a repeat. Unless noted, the rule behind the calls is not given here.

Results for N#C/C(=C(/O)CCl)c1nc(-c2ccccc2)cs1 ?
HTRA1 inh: inactive; SIAE primary: inactive; mABHD4 FP: inactive; TCR-CD3 inh: inactive; rCAG binder-1: 42.4; rCAG binder conf: 38.5; dCAG dye counter: 18.0

Results for COc1ccccc1C1C(C(=O)c2cc3ccccc3o2)=C(O)C(=O)N1c1cc(C)on1 (stereo unspecified) ?
HTRA1 inh: inactive; SIAE primary: inactive; mABHD4 FP: inactive; TCR-CD3 inh: inactive; rCAG binder-1: inactive

What do the screens show for `CC(=O)c1ccc(NC(=O)c2ccc3c(c2)C(=O)N(c2ccccn2)C3=O)cc1`?
HTRA1 inh: inactive; SIAE primary: inactive; mABHD4 FP: inactive; TCR-CD3 inh: inactive; rCAG binder-1: inactive

Results for O=C(CSc1nc2ccccc2c(=O)n1Cc1ccco1)Nc1cccc(O)c1 ?
HTRA1 inh: inactive; SIAE primary: inactive; mABHD4 FP: inactive; TCR-CD3 inh: inactive; rCAG binder-1: inactive

How did Cc1cccc(N(Cc2cc(=O)[nH]c3ccccc23)C(=O)C(C)C)c1 do in these assays?
HTRA1 inh: inactive; SIAE primary: inactive; mABHD4 FP: inactive; TCR-CD3 inh: inactive; rCAG binder-1: inactive

How did Cc1ccc(NC(=S)N(Cc2ccc(Br)cc2)Cc2ccc(C(=O)O)cc2)cc1C do in these assays?
HTRA1 inh: inactive; SIAE primary: inactive; mABHD4 FP: inactive; TCR-CD3 inh: inactive; rCAG binder-1: 54; rCAG binder conf: 71; dCAG dye counter: 31; DNA CAG DR: inactive; dCAG DNA bind: 4.6; rCAG binder-2: 2

What do the screens show for `Cn1c(NCc2ccccc2F)nc2cc(-c3ccsc3)sc2c1=O`?
SIAE primary: inactive; mABHD4 FP: inactive; TCR-CD3 inh: inactive; rCAG binder-1: inactive

Results for CC(C)c1ccc(C2c3[nH]c4ccccc4c3C[C@H]3C(=O)N(c4ccccc4C(=O)N4CCC[C@@H]4C(=O)O)C(=O)N23)cc1 (stereo partly specified) ?
HTRA1 inh: inactive; SIAE primary: inactive; mABHD4 FP: inactive; TCR-CD3 inh: inactive; rCAG binder-1: 46; rCAG binder conf: 71; dCAG dye counter: 28; DNA CAG DR: inactive; dCAG DNA bind: inactive; rCAG binder-2: 1.9

Results for CCOc1ccc(-n2c(SCC(=O)Nc3ccc(S(=O)(=O)Nc4cc(C)nc(C)n4)cc3)nnc2-c2ccncc2)cc1 ?
SIAE primary: inactive; mABHD4 FP: inactive; rCAG binder-1: inactive

How did c1ccc(-c2sc3ccccc3c2-c2ccc(OCCN3CCCCC3)cc2)cc1 do in these assays?
HTRA1 inh: inactive; SIAE primary: inactive; mABHD4 FP: inactive; TCR-CD3 inh: inactive; rCAG binder-1: inactive

Results for CCn1c(CSc2nnc(-c3ccoc3C)n2C)nc2cc(S(=O)(=O)N(C)C)ccc21 ?
HTRA1 inh: inactive; SIAE primary: inactive; mABHD4 FP: inactive; TCR-CD3 inh: inactive; rCAG binder-1: inactive

Results for O=C(CSc1nnc(SCc2ccccc2)s1)NNC(=S)Nc1ccccc1 ?
HTRA1 inh: inactive; SIAE primary: inactive; mABHD4 FP: inactive; TCR-CD3 inh: inactive; rCAG binder-1: 43; rCAG binder conf: 52; dCAG dye counter: 18; DNA CAG DR: inactive

How did COc1ccc(C2NC(=O)CCC2[N+](=O)[O-])cc1OC (stereo unspecified) do in these assays?
HTRA1 inh: inactive; SIAE primary: inactive; mABHD4 FP: inactive; TCR-CD3 inh: inactive; rCAG binder-1: inactive

What do the screens show for `N#C/C(=C/c1cccc([N+](=O)[O-])c1)C(=O)Nc1ccccc1O`?
HTRA1 inh: inactive; SIAE primary: inactive; mABHD4 FP: inactive; TCR-CD3 inh: inactive; rCAG binder-1: inactive

Results for CC(C)c1c(C(=O)N/N=C/c2ccc3c(c2)OCO3)nnn1-c1nonc1N ?
HTRA1 inh: inactive; SIAE primary: inactive; mABHD4 FP: inactive; TCR-CD3 inh: inactive; rCAG binder-1: inactive

How did Cc1ccc(-c2cc(C(=O)Nc3ccc(S(=O)(=O)Nc4ncccn4)cc3)c3ccccc3n2)cc1 do in these assays?
HTRA1 inh: inactive; SIAE primary: inactive; mABHD4 FP: inactive; TCR-CD3 inh: inactive; rCAG binder-1: 58; rCAG binder conf: 64; dCAG dye counter: 20

What do the screens show for `CCN1CCN(Cc2ccc(NC(=O)c3cc(NC(=O)C4=NN(c5ccccc5)C(=O)C4)cc(OC)c3)cc2C(F)(F)F)CC1`?
HTRA1 inh: inactive; SIAE primary: inactive; mABHD4 FP: inactive; TCR-CD3 inh: inactive; rCAG binder-1: 37.8!; rCAG binder conf: inactive; dCAG dye counter: 19.6

What do the screens show for `CCOC(=O)CC1=NN(c2ccccc2)C(=O)C1`?
HTRA1 inh: inactive; SIAE primary: inactive; mABHD4 FP: inactive; TCR-CD3 inh: inactive; rCAG binder-1: 37.8; rCAG binder conf: inactive; dCAG dye counter: 5.0

Results for CCc1ccc(-c2cc(C(=O)Nc3ccc(S(=O)(=O)NC(C)=O)cc3)c3ccccc3n2)cc1 ?
HTRA1 inh: inactive; SIAE primary: inactive; mABHD4 FP: inactive; TCR-CD3 inh: inactive; rCAG binder-1: 58; rCAG binder conf: 63; dCAG dye counter: 29

How did Cc1cc(C)c(S(=O)(=O)Nc2nnc(CC(C)C)s2)c(C)c1 do in these assays?
HTRA1 inh: inactive; SIAE primary: inactive; mABHD4 FP: inactive; TCR-CD3 inh: inactive; rCAG binder-1: 49; rCAG binder conf: inactive; dCAG dye counter: 8.4

How did COc1ccccc1C(=O)Nc1ccc(C(=O)Nc2ccccc2C(=O)O)cc1 do in these assays?
HTRA1 inh: inactive; SIAE primary: inactive; mABHD4 FP: inactive; TCR-CD3 inh: inactive; rCAG binder-1: 42.2; rCAG binder conf: 59.8; dCAG dye counter: 20.4

Results for CCNC(=S)N/N=C/c1cn(Cc2ccc(F)cc2)c2ccccc12 ?
HTRA1 inh: inactive; SIAE primary: inactive; mABHD4 FP: inactive; TCR-CD3 inh: inactive; rCAG binder-1: inactive

What do the screens show for `COc1ccc(-c2nnc(Nc3ccc(S(=O)(=O)Nc4nccs4)cc3)c3ccccc23)cc1`?
HTRA1 inh: inactive; SIAE primary: inactive; mABHD4 FP: inactive; TCR-CD3 inh: inactive; rCAG binder-1: 35; rCAG binder conf: 50; dCAG dye counter: 19

Source: PubChem BioAssay (The Scripps Research Institute Molecular Screening Center)
